From PubChem BioAssay
Shown are actives, neighbours in structure and some others; about 1.8% of the full set was active somewhere.
eIF4H FP inh – inhibitors of RNA binding by human eIF4H. eIF4H fluorescence polarization binding assay. hit rate 0.94% among 290,000. inhibition, % at 35 µM;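 note: calls also rest on retests at 20 µM and on dose response follow-up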
SKN-1 block – inhibitors of C. elegans SKN-1; C. elegans VP596 Pgst-4::GFP/RFP ratio, acrylamide-induced, 24 h; inhibition, % at 21.8 µM; hit rate 0.49% among 360,000; AID 624304;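 active = interference check ratio from 0.5 to 1.5 plus GFP to RFP signal ratio inhibition reaching or exceeding a fixed threshold, cut at about 30% in these data, passing the limit was not always enough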
MLLE-PAM2 inh – inhibitors of microRNA-mediated deadenylation, human PABP1 MLLE binding; inhibition, % at 20 µM; GST-MLLE / FITC-PAM2 fluorescence polarization; hit rate 0.36% among 360,000; P11940; in the data active = inhibition above about 35%, passing the limit was not always enough;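 note: plate controls were DMSO wells with GST-MLLE for no effect and wells lacking GST-MLLE protein for full effect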
PABP polyA inh – PABP-poly(A) binding inhibition; P11940; calls only at 35 µM; PABP-poly(A) RNA binding, fluorescence polarization; hit rate 1% among 290,000;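 note: calls also rest on retests at 20 µM and on dose response follow-up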
MT1-MMP act inh – MT1-MMP (human) activation inhibition | HT1080 RFP-PRO-GFP cells, GFP/RFP ratio fluorescence, overnight; percent of plate control window, DMSO zero | hit rate 0.061% among 360,000 | P50281 | GFP/RFP ratio change, % at 20 µM | AID 651647;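 active = GFP/RFP ratio change of at least 30% with cell ATP level not reduced by more than half and red fluorescence within 50% of control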
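Material – HT1080 RFP-PRO-GFP cells · Control set – DMSO wells and RFP-L50D-GFP cells · Incubation – overnight cell settling, then overnight compound exposure, 37 °C, 5% CO2 · Compound dosing – single-point 20 µM compound, 1% DMSO · Read-out – GFP/RFP fluorescence ratio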
* = called active by the depositor; i = inactive; ? = inconclusive; · = no result shown; + = active, no number. Unless noted, the rule behind the calls is not given here.

SMILES | eIF4H FP inh | SKN-1 block | MLLE-PAM2 inh | PABP polyA inh | MT1-MMP act inh
Clc1ccc(CSc2nccn2Cc2ccccc2)cc1 | -5.2 | 37.8* | -108.4 | i | -7.1
COCCn1ccc2c(OCC(=O)Nc3ccccc3OC)cccc2c1=O | · | 8.3 | -3.8 | · | 8.5
CCc1nc2ccc(C(=O)NCC3CCCCC3)cn2c1N(C)Cc1ccc(OC)cc1 | · | 10.3 | -11.7 | · | -5.5
O=c1[nH]c2ccccc2nc1-c1cccs1 | 2.7 | 8.0 | -10.3 | i | 1.5
Cc1cccc(N(Cc2ccccc2)C(=O)CSC(C)C(=O)Nc2cc(C)on2)c1 (stereo unspecified) | · | 4.9 | 9.9 | · | 0.9
CCOC(=O)C(C)C1(O)c2ccccc2-c2ncccc21 (stereo unspecified) | -3.9 | 37.2* | 5.8 | i | 6.2
CCCc1nc2c(C)cc(Br)cn2c1Cc1ccccc1C(F)(F)F | · | 11.2 | -9.7 | · | -7.2
c1csc(-c2ccc3ccccc3n2)c1 | -10.2 | 43.0* | 1.5 | i | -4.5
O=C(Cn1cc(C(=O)COc2ccccc2)c2ccccc21)NCc1ccco1 | 35.5* | 8.6 | -40.6 | i | -2.2
Cc1ccc(CSc2ncnc3ccccc23)cc1 | -3.9 | 11.7 | -11.8 | i | -6.0
CC(=O)N1CCN(CC(=O)NC(=O)Nc2ccc3c(c2)OCCO3)CC1 | · | 3.7 | 4.5 | · | 8.0
O=C(O)C1CCN(C(=O)CCN2C(=O)S/C(=C\c3ccccc3)C2=O)CC1 | -9.4 | 13.8 | 19.3 | i | 0.3
COc1cccc(CNc2ccc(N3CCCCC3)cc2)c1OC | 1.1 | -0.1 | 25.5 | i | 14.2
CCCCN(C(=O)c1cccc(S(=O)(=O)N2CCN(C)CC2)c1)c1c(N)n(CCCC)c(=O)[nH]c1=O | · | 6.8 | -3.2 | · | 4.2
CCc1nc2ccc(C(=O)NCCc3ccc(OC)c(OC)c3)cc2nc1CC | -11.7 | -0.1 | -3.9 | i | 4.2
CC(C)(C)N1C(=O)Cc2c1nc(N)c1c(N)nc(N3CCCCC3CO)c(C#N)c21 (stereo unspecified) | ? | -2.8 | -6.6 | ? | -9.3
COc1ccc(NC(=O)CSc2ccccc2)cn1 | 37.5 | -17.3 | 41.8* | i | 1.5
O=c1cc(-c2ccc(O)cc2)oc2cc(O)c(C3OC(CO)C(O)C(O)C3O)c(O)c12 (stereo unspecified) | 66.9* | -3.0 | 10.4 | + | 21.7
COc1cccc(S(=O)(=O)N2C[C@H](O)COC[C@H]3O[C@@H](CC(=O)N4CCN(C)CC4)CC[C@@H]32)c1 | · | 29.6 | · | · | -2.5
CCc1ccc(C(=O)Nc2ccc3nc(C)ccc3c2)cc1 | 2.5 | 44.0* | -1.6 | i | 4.6
O=C(CSc1nnnn1C1CCCCC1)Nc1cccc(NC(=O)c2ccco2)c1 | -5.1 | 36.8* | -5.9 | i | 3.3
N=c1n(CCN2CCCC2)c2ccccc2n1CC(O)c1ccco1 (stereo unspecified) | 17.3 | 32.3 | 44.0* | i | -9.9
Cc1ccc(C2CC(C(F)(F)F)n3nc(C(=O)NCc4c(C)nn(C)c4C)c(Cl)c3N2)cc1 (stereo unspecified) | -7.6 | 46.1* | -27.6 | i | 2.6
CN(C)c1nc(SCc2ccccc2Cl)nc2c1CCCC2 | -10.0 | 30.7* | -2.7 | i | -2.6
CSC1=NC2(CC(c3ccccc3)Oc3cc(O)ccc32)CC(C)(C)N1 (stereo unspecified) | 1.3 | 42.8* | -28.7 | i | -8.8
SMILES | eIF4H FP inh | SKN-1 block | MLLE-PAM2 inh | PABP polyA inh | MT1-MMP act inh
Cc1ccc(C)c(NC(=O)CSc2ccc(-c3cccs3)nn2)c1 | 21.6* | 6.9 | 9.0 | + | 2.0
Cc1ccc(NC(=O)COC(=O)c2ccc(CN3CCCC3=O)cc2)cc1C | · | -1.3 | -19.4 | · | -4.9
CCCCOC(=O)c1ccc(N)cc1 | + | 9.9 | -9.3 | + | -3.0
CCc1nc2c(OCc3cc(Cl)cc(Cl)c3)cccn2c1N(C=O)Cc1ccccc1 | · | 13.9 | -18.2 | · | 4.2
Cc1ccc(S(=O)(=O)Cc2ccc([N+](=O)[O-])cc2)cc1 | 97.7* | 19.8 | 8.1 | + | 0.2
O=C(Cc1cccc(NC(=O)C2CCN(C(=O)C3CCCC3)CC2)c1)Nc1cccc(C(=O)N2CCOCC2)c1 | · | 0.4 | 7.6 | · | 1.1
COCCCN1CN(Cc2ccccc2)CNC1=S | 0.6* | 11.0 | -77.7 | i | 2.7
CC(OC(=O)c1ccccc1)C(=O)NCc1ccco1 (stereo unspecified) | · | 5.9 | 16.9 | · | -0.1
CCN1C(=O)/C(=C2\C=Cc3cc(C)ccc3N2CC)OC1=S | 46.4 | 35.0* | 18.4 | i | -1.9
Cc1cccc(C)c1-n1nnnc1C(c1ccnc2ccccc12)N1CCN(C/C=C/c2ccccc2)CC1 (stereo unspecified) | · | -6.0 | -5.8 | · | -1.9
NS(=O)(=O)c1ccc(NC(=O)C2Cc3ccccc3CN2C(=O)c2ccco2)cc1 (stereo unspecified) | 70.2* | 11.5 | 12.9 | + | -0.6
CC(C)OCCCn1c(-c2ccco2)nc2nc3ccccc3nc21 | ? | 18.8 | -17.9 | i | -100.4
Cc1ccc(C)c(OC(=O)C2CSC3(C)CCC(=O)N23)c1C (stereo unspecified) | · | -18.6 | 15.3 | · | 1.9
Cc1cc(N2CCC(C)CC2)c(F)cc1[N+](=O)[O-] | -0.4 | 2.2 | -0.7 | i | 11.3
O=C(O)CN1C(=O)/C(=C\c2cn(-c3ccccc3)nc2-c2ccccc2)SC1=S | 3.4 | 11.1 | 22.6 | i | -0.3
c1ccc(CSc2nnc3c(n2)OC(c2ccco2)Nc2ccccc2-3)cc1 (stereo unspecified) | 4.0* | -22.4 | 8.9 | i | -8.3
COc1ccc2cc(N3CCCC3=O)ccc2c1 | · | 40.7* | -6.8 | · | 2.8
O=C(Nc1nccs1)c1ccc(Br)o1 | -3.6 | 16.9 | -47.1 | i | -1.9
COc1ccc(Cl)cc1CN1CCN(c2nc(C)cc(C)c2C#N)CC1 | 45.9* | -2.8 | 2.0 | + | -0.9
COC(CNC(=O)c1ccc2c3c(onc13)-c1ccccc1C2=O)OC | ? | 59.5 | i | ? | 34.1*
O=C(NC1=NCCS1)c1ccc(F)c(S(=O)(=O)N2CCOCC2)c1 | · | -6.5 | 0.7 | · | 22.0
O=C(/C=C/c1ccc(Br)o1)Nc1nccs1 | 56.8* | 17.2 | -1.2 | + | 2.2
Cc1ccc(NC(=O)NC(=O)N(C(C)C)S(=O)(=O)c2ccc(C)cc2)cc1 | 2.2 | -3.8 | 2.5 | i | 3.4
Oc1ccc(Br)cc1C=Nc1ccc2c3c(cccc13)CC2 | 100.1* | 1.1 | 11.8 | + | -174.6
O=C(/C=C/c1ccco1)NCC1OCCc2ccccc21 (stereo unspecified) | 86.8* | -8.8 | 11.1 | + | -4.7
COc1ccccc1N1CCN(C(=O)c2cccc(S(=O)(=O)N3c4ccccc4CC3C)c2)CC1 (stereo unspecified) | · | -6.0 | -1.8 | · | 0.5
CCCCC(=O)N1CCN(c2nc3ccc(F)cc3s2)CC1 | 4.7 | -2.2 | 14.9 | i | -6.9
O=C(O)CCCNc1cc(N2CCN(C(=O)c3ccco3)CC2)c2noc3c2c1C(=O)c1ccccc1-3 | ? | 47.0 | -53.5 | ? | -21.7
